The results in this text go back to ChEMBL document CHEMBL1125460, “Antimalarial activity of new dihydroartemisinin derivatives. 5. Sugar analogues” (J Med Chem, 1992).

In test [1] the test system is Plasmodium falciparum. The experiment in a line: In vitro antimalarial activity against Plasmodium falciparum Indochina W2. It is filed as functional, organism-based. Summed up: (§1)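 Compound dissolved in DMSO and 70% ethanol, then diluted in RPMI 1640 with 10% human plasma and tested over (1.56-100) × 10^-9 M. Parasites at 0.5% parasitemia, 1% hematocrit, incubated 24 h with compound before [3H]hypoxanthine was added, then a further 18 h. Read-out is [3H]hypoxanthine uptake. IC50 obtained by nonlinear regression of concentration-response data.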

Test [2] deals with Plasmodium falciparum. As to the kind of experiment: In vitro antimalarial activity against Plasmodium falciparum D6 Sierra Leone. The class given is functional, organism-based. Summed up:
as §1

Test [3] relates to Plasmodium berghei. As to the kind of experiment: Antimalarial activity for Plasmodium berghei infected mice (Mus musculus) (n=5) at 320 mg/kg/day. The class given is functional.
Test [4] deals with Plasmodium berghei. The experiment in a line: Antimalarial activity for Plasmodium berghei infected mice (Mus musculus) (n=5) at 80 mg/kg/day. The class given is functional.
In test [5] the test system is Plasmodium berghei. The experiment in a line: Antimalarial activity for Plasmodium berghei infected mice (Mus musculus) (n=5) at 20 mg/kg/day. It is filed as functional.

Converted amounts (≈) assume the structure as drawn.

With `C[C@H]1[C@@H](O[C@@H]2O[C@H](CO)[C@H](O)[C@H](O)[C@H]2O)O[C@@H]2O[C@@]3(C)CC[C@H]4[C@H](C)CC[C@@H]1[C@@]24OO3`, the figures for the IC50 with Plasmodium falciparum [1] and in the test on Plasmodium falciparum [2] were 0.0356 µg/mL (≈ 0.0797 µM) and 0.0131 µg/mL (≈ 0.0294 µM), respectively.
Regarding `C[C@H]1[C@@H](O[Si](C)(C)C)O[C@@H]2O[C@@]3(C)CC[C@H]4[C@H](C)CC[C@@H]1[C@@]24OO3`, the “No. of mice cured” value in the test on Plasmodium berghei [3] was found to be 4; in the test with Plasmodium berghei [4] it was 5; in the test with Plasmodium berghei [5], 1. Also, the figures for the IC50 in the test on Plasmodium falciparum [1] and with Plasmodium falciparum [2] were 0.00042 µg/mL (≈ 0.00118 µM) and 0.00111 µg/mL (≈ 0.00311 µM), respectively.
Turning to `C[C@H]1[C@@H](O[C@@H]2O[C@H](CO)[C@@H](O)[C@H](O)[C@H]2O)O[C@@H]2O[C@@]3(C)CC[C@H]4[C@H](C)CC[C@@H]1[C@@]24OO3`, the IC50 with Plasmodium falciparum [1] came out at 0.0341 µg/mL (≈ 0.0763 µM); in the test with Plasmodium falciparum [2] it was 0.121 µg/mL (≈ 0.272 µM).
Consider `C[C@@H]1CC[C@H]2[C@@H](C)C(=O)O[C@@H]3O[C@@]4(C)CC[C@@H]1[C@]32OO4` [ARTEMISININ], for which the IC50 in the test on Plasmodium falciparum [1] was 0.00068 µg/mL (≈ 0.00241 µM).
Regarding `CC(=O)O[C@@H]1[C@@H](OC(C)=O)[C@@H](C)O[C@H](COC(=O)CO[C@H]2O[C@@H]3O[C@@]4(C)CC[C@H]5[C@H](C)CC[C@@H]([C@H]2C)[C@@]35OO4)[C@H]1OC(C)=O`, the “No. of mice cured” value in the test on Plasmodium berghei [3] stood at 5; in the test on Plasmodium berghei [4], 0; with Plasmodium berghei [5] it was 0. The IC50 with Plasmodium falciparum [1] was 0.00019 µg/mL (≈ 0.000302 µM); in the test on Plasmodium falciparum [2] it was 0.00248 µg/mL (≈ 0.00394 µM).
`C[C@H]1[C@@H](O[C@@H]2O[C@H](CO)[C@@H](O[C@@H]3O[C@H](CO)[C@@H](O)[C@H](O)[C@H]3O)[C@H](O)[C@H]2O)O[C@@H]2O[C@@]3(C)CC[C@H]4[C@H](C)CC[C@@H]1[C@@]24OO3`: the IC50 was 0.171 µg/mL (≈ 0.281 µM) in the test on Plasmodium falciparum [1] and 0.71 µg/mL (≈ 1.17 µM) in the test on Plasmodium falciparum [2].
